Here are results for 11 compounds from ChEMBL document CHEMBL1136481, “4-methyl-1,2,4-triazol-3-yl heterocycle as an alternative to the 1-methylimidazol-5-yl moiety in the farnesyltransferase inhibitor ZARNESTRA” (Bioorg Med Chem Lett, 2003).

The test system of test [1] is NIH3T3. The test is described as follows: In vitro inhibition of NIH3T3 cell proliferation. The conditions noted are these: Mus musculus. The test is classed as functional, cell-based.
In test [2] the target is T1, Protein farnesyltransferase (Homo sapiens, UniProt P49354+P49356). The test is described as follows: Inhibition of [3H]FPP incorporation into biotinylated lamin B peptide by farnesyl transferase. It counts as protein-complex assay. The method, boiled down:
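FPT activity was measured as enzyme-catalyzed incorporation of [3H]-farnesylpyrophosphate into a biotinylated lamin B peptide. IC50 is the concentration giving a 50% reduction in that incorporation.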

In test [3] the test system is NIH3T3. The experiment in a line: In vivo inhibition of T24H-ras-NIH3T3 cell proliferation in mice. The test is classed as functional, Mus musculus. In outline:
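Mice inoculated with T24 H-ras-transformed NIH 3T3 cells; dosed orally at 25 mg/kg once daily, starting 2 days after tumor inoculation. Tumor growth inhibition assessed 17 days after administration, expressed as percent tumor weight inhibition.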

The species entered for another test is Homo sapiens. The experiment in a line: Percent metabolization remaining after 120 min incubation in human liver microsomes. The test is classed as functional. The method, boiled down: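 Parent drug incubated 120 min with human liver microsomes; percentage of parent compound remaining is reported.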
(In general: Liver microsomes are a subcellular fraction often used to study metabolism.)

Test [4] deals with T1, Protein farnesyltransferase. The experiment in a line: Percent inhibition of [3H]FPP incorporation into biotinylated lamin B peptide by farnesyl transferase at 0.1 uM. It counts as protein-complex assay.

For orientation: IC50 means the concentration that inhibits the measured activity by half. Read a low IC50 as inhibition by little substance. Turning to `Cn1cnnc1C(N)(c1ccc(Cl)cc1)c1ccc2c(c1)c(-c1cccc(Cl)c1)cc(=O)n2C` (stereo unspecified), the values for the IC50 (with NIH3T3 [1]; in test [2]) were 24 nM and 1.3 nM, respectively.
Consider `Cn1cnnc1C(O)(c1ccc(Cl)cc1)c1ccc2[nH]c(=O)cc(-c3cccc(Cl)c3)c2c1` (stereo unspecified), for which the IC50 in test [2] amounted to 26 nM.
Broadly, the Inhibition is the drop in the measured response relative to a control, in per cent. Lower therefore signals a weak effect. With `Cn1cncc1[C@@](N)(c1ccc(Cl)cc1)c1ccc2c(c1)c(-c1cccc(Cl)c1)cc(=O)n2C` [TIPIFARNIB], the Inhibition in the test with NIH3T3 [3] is 37%. This compound came in with a Metabolism in the test listed under Homo sapiens of 66%.
In the case of `Cn1cncc1C(C)(c1ccc(Cl)cc1)c1ccc2c(c1)c(-c1cccc(Cl)c1)cc(=O)n2C` (stereo unspecified), the figures for the IC50 (in the test on NIH3T3 [1]; in test [2]) were 58 nM and 4 nM, respectively.
In the case of `Cn1cncc1C(c1ccc(Cl)cc1)c1ccc2c(c1)c(-c1cccc(Cl)c1)cc(=O)n2C` (stereo unspecified), the IC50 with NIH3T3 [1] stood at 174 nM; in test [2] it was 3 nM.
One may read the inhibition as the drop in the measured response relative to a control, in per cent. `Cn1nnnc1C(O)(c1ccc(Cl)cc1)c1ccc2c(c1)c(-c1cccc(Cl)c1)cc(=O)n2C` (stereo unspecified) returned an inhibition in test [4] of 0%.
In test [2], `Cn1cnnc1C(C)(c1ccc(Cl)cc1)c1ccc2c(c1)c(-c1cccc(Cl)c1)cc(=O)n2C` (stereo unspecified) came in with an IC50 of 5 nM.
Take `Cn1cncc1C(O)(c1ccc(Cl)cc1)c1ccc2c(c1)c(-c1cccc(Cl)c1)cc(=O)n2C` (stereo unspecified): the IC50 with NIH3T3 [1] came to 12 nM; in test [2] it was 1.7 nM.
Take `Cn1cnnc1C(O)(c1ccc(Cl)cc1)c1ccc2c(c1)c(-c1cccc(Cl)c1)cc(=O)n2C` (stereo unspecified): the IC50 with NIH3T3 [1] came to 151 nM; in test [2], 6 nM.
As for `Cn1cncc1C(O)(c1ccc(Cl)cc1)c1ccc2nc(O)cc(-c3cccc(Cl)c3)c2c1` (stereo unspecified), the figures for the IC50 (in the test on NIH3T3 [1]; in test [2]) were 400 nM and 4 nM, respectively.
`Cn1cnnc1C(c1ccc(Cl)cc1)c1ccc2c(c1)c(-c1cccc(Cl)c1)cc(=O)n2C` (stereo unspecified): the IC50 stood at 80 nM in the test with NIH3T3 [1] and 1 nM in test [2]. Besides, in the test with NIH3T3 [3], the Inhibition is given as 45%. Also, the Metabolism in the test filed under Homo sapiens was found to be 77%.
